As a reminder, the IC50 is the midpoint of a concentration-inhibition curve.

SMILES strings stand for the structures. Calls of active or inactive are those of the source.

The values below come from ChEMBL document CHEMBL5579803, “α-Amino bisphosphonate triazoles serve as GGDPS inhibitors” (Bioorg Med Chem Lett, 2024).

Assay [1] addresses T1, Geranylgeranyl pyrophosphate synthase (Homo sapiens) (UniProt O95749).
T1 sequence (whole entry): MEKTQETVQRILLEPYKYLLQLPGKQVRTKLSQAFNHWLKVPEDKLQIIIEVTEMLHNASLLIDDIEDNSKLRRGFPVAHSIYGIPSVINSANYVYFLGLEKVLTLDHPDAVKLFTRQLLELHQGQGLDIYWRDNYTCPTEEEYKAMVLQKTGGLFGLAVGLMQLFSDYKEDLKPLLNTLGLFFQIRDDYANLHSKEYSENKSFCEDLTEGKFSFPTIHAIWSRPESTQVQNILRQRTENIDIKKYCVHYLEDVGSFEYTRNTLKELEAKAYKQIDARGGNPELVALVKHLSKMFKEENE
Description: Inhibition of GGDPS (unknown origin) using uRAP1a as substrate in RPMI-8226 cells assessed as disruption of geranylgeranylation by measuring unmodified Rap1a at 0.5 uM incubated for 48 hrs by immunoblot analysis. The format is cell-based. Put shortly:
(§1)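 RPMI-8226 myeloma cells exposed 48 h to varying test concentrations, with lovastatin (10 μM) as positive control. Lysates were immunoblotted with an antibody that recognises only unprenylated Rap1a, with β-tubulin as loading control. Gels are representative of three independent studies.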
A general note: A western blot detects proteins with antibodies after separation by electrophoresis.

Assay [2] addresses T2, Geranylgeranyl pyrophosphate synthase (Homo sapiens, UniProt O95749).
T2 sequence (O95749 whole entry): T1 sequence (whole entry)
The assay can be described thus: Inhibition of GGDPS (unknown origin) using recombinant enzyme by enzyme assay.

The target in assay [3] is T1, Geranylgeranyl pyrophosphate synthase (Homo sapiens). Description: Inhibition of GGDPS (unknown origin) using uRAP1a as substrate in RPMI-8226 cells by measuring lowest effective concentration by measuring unmodified Rap1a by immunoblot based ELISA analysis. The format is cell-based. The gist of the method: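 Lowest effective concentration in RPMI-8226 cells after 48 h exposure. It is defined as the lowest level giving both a visible unprenylated Rap1a band on immunoblot (β-tubulin loading control) and a statistically significant rise (p<0.05, t-test vs untreated cells) in intracellular lambda light chain by ELISA. Based on n=3 independent experiments.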

The target is the same in assay [4]. The assay can be described thus: Inhibition of GGDPS (unknown origin) using uRAP1a as substrate in RPMI-8226 cells assessed as disruption of geranylgeranylation by measuring unmodified Rap1a at […] incubated for 48 hrs by immunoblot analysis. The format is cell-based. The conditions noted are these: dose 0.25 µM.
Assay [5] shares this target. Description: Inhibition of GGDPS (unknown origin) using uRAP1a as substrate in RPMI-8226 cells assessed as disruption of geranylgeranylation by measuring unmodified Rap1a at 10 uM incubated for 48 hrs by immunoblot analysis. The format is cell-based. Put shortly: as §1

Turning to `CC(C)=CCCC(C)=CCn1cc(CC(N)(P(=O)(O)O)P(=O)(O)O)nn1`, in assay [1], the inhibition result was “Active”. In addition, the concentration for half-maximal inhibition (IC50) in assay [2] is 3760 nM. The same molecule gave an MEC in assay [3] of 0.5 µM.
In the case of `CC(C)=CCC/C(C)=C/CCn1cc(CC(N)(P(=O)(O)O)P(=O)(O)O)nn1`, in assay [2], the IC50 was determined as 52.1 nM. Further, the MEC in assay [3] came out at 1 µM.
In the case of `CC(C)=CCC/C(C)=C\Cn1cc(CC(N)(P(=O)(O)O)P(=O)(O)O)nn1`, in assay [4], the inhibition entry was “Active”. For the same molecule, the IC50 in assay [2] was 270 nM. This molecule also showed an MEC in assay [3] of 0.25 µM.
In assay [3], `CC(C)=CCC/C(C)=C/CCn1cc(CC(P(=O)(O)O)P(=O)(O)O)nn1` yielded an MEC of 0.03 µM.
As for `CC(C)=CCC/C(C)=C\CCn1cc(CC(N)(P(=O)(O)O)P(=O)(O)O)nn1`, the IC50 in assay [2] is 49.4 nM. The molecule further registered an MEC in assay [3] of 0.25 µM.
Turning to `CC(C)=CCC/C(C)=C/Cn1cc(CC(N)(P(=O)(O)O)P(=O)(O)O)nn1`, in assay [5], the inhibition entry is “inactive”. Also, the IC50 in assay [2] was above 100000 nM.
